Calls of active or inactive are those of the source. The calls are words filed in the database; no cut-off is given here.
Assays:
[1] = system: Ca-Ski; assay: Antiproliferative activity against HPV-positive human Ca-Ski cells assessed as inhibition of cell growth incubated for 48 hrs by WST-1 assay; format: functional, cell-based
In short: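 CaSki cells were grown in RPMI 1640 with 10% FBS, kept below passage 10, at 37 °C and 5% CO2. They were seeded at 1000–3000 cells/well (about 50% confluence) and treated with 12 serial dilutions from 200 to 2 μM in DMSO (N = 3), with DMSO and 50 μM etoposide controls. After 48 h, 2 h WST-1 was read at 450/600 nm, normalized, and fitted by nonlinear regression.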

[2] = system: C-33-A; assay: Antiproliferative activity against HPV-negative human C-33-A cells assessed as inhibition of cell growth incubated for 48 hrs by WST-1 assay; format: functional, cell-based
In short: (§1)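 CaSki cells (RPMI 1640) and C33A cells (DMEM), passage <10, kept at 37 °C in 5% CO2. Cells were seeded at 1000–3000 per well to reach 50% confluency, then treated 48 h with serial dilutions from 200 to 2 μM in DMSO (N = 3). WST-1 was read after 2 h at 450/600 nm. Absorbances were normalized and EC50 came from nonlinear regression.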

[3] = system: Candida; assay: Antifungal activity against Candida; format: functional, organism-based
[4] = system: Enterococcus faecium; assay: Antibacterial activity against Enterococcus faecium; format: functional, organism-based
[5] = system: Staphylococcus aureus; assay: Antibacterial activity against Staphylococcus aureus; format: functional, organism-based
[6] = system: Klebsiella pneumoniae; assay: Antibacterial activity against Klebsiella pneumoniae; format: functional, organism-based
[7] = system: Acinetobacter baumannii; assay: Antibacterial activity against Acinetobacter baumannii; format: functional, organism-based
[8] = system: Pseudomonas aeruginosa; assay: Antibacterial activity against Pseudomonas aeruginosa; format: functional, organism-based
[9] = system: Enterobacter sp.; assay: Antibacterial activity against Enterobacter sp.; format: functional, organism-based
[10] = system: Mycobacterium tuberculosis; assay: Antibacterial activity against Mycobacterium tuberculosis; format: functional, organism-based
[11] = system: Human orthopneumovirus; assay: Antiviral activity against human respiratory syncytial virus; format: functional, organism-based
[12] = system: Ca-Ski; assay: Antiproliferative activity against HPV-positive human Ca-Ski cells assessed as inhibition of cell growth at 50 uM incubated for 48 hrs by WST-1 assay; format: functional, cell-based
[13] = system: C-33-A; assay: Antiproliferative activity against HPV-negative human C-33-A cells assessed as inhibition of cell growth at 50 uM incubated for 48 hrs by WST-1 assay; format: functional, cell-based
In short: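 C33A cells in DMEM, seeded at 1000–3000 per well and exposed to 50 μM etoposide as the positive control alongside a DMSO negative control (N = 3). Proliferation was read by WST-1 after 48 h treatment plus 2 h reagent incubation, at 450/600 nm. End-point absorbances were normalized.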

[14] = Selectivity ratio of EC50 for antiproliferative activity against HPV-positive human Ca-Ski cells to EC50 for antiproliferative activity against HPV-negative human C-33-A cells; format: functional; in short: as §1

Compound	EC50 [1]	EC50 [2]	Activity [3]	Activity [4]	Activity [5]	Activity [6]	Activity [7]	Activity [8]	Activity [9]	Activity [10]	Activity [11]	Activity [12]	Activity [13]	Ratio EC50 [14]
CC(=O)Oc1cc(C)c(O)c2c1C=CC(C)(CC/C=C(\C)CCC=C(C)C)O2 (stereo not drawn)	25 µM	14 µM	inactive	inactive	inactive	inactive	inactive	inactive	inactive	inactive	inactive	–	–	–
COc1cc([C@@H]2c3cc4c(cc3[C@@H](O[C@@H]3O[C@@H]5CO[C@@H](C)O[C@H]5[C@H](O)[C@H]3O)[C@H]3COC(=O)[C@H]23)OCO4)cc(OC)c1O	–	–	–	–	–	–	–	–	–	–	–	Active	Active	–
COc1cc(C)c(O)c2c1C=CC(C)(CC/C=C(\C)CCCC(C)(C)O)O2 (stereo not drawn)	41 µM	38 µM	inactive	inactive	inactive	inactive	inactive	inactive	inactive	inactive	inactive	–	–	–
COc1cc(C)c(O)c2c1C=CC(C)(CC/C=C(\C)CCCC(C)(C)OC(C)=O)O2 (stereo not drawn)	20 µM	0.04 µM	inactive	inactive	inactive	inactive	inactive	inactive	inactive	inactive	inactive	–	–	500
CC(C)=CCC/C(C)=C/CC/C(C)=C/Cc1c(O)c(O)c(C)c(O)c1C=O	23 µM	14 µM	inactive	inactive	inactive	inactive	inactive	inactive	inactive	inactive	inactive	–	–	–
CC(C)=CCC/C(C)=C/CCC1(C)C=Cc2c(C=O)c(O)c(C)c(O)c2O1 (stereo not drawn)	46 µM	58 µM	inactive	inactive	inactive	inactive	inactive	inactive	inactive	inactive	inactive	–	–	–
